From ChEMBL document CHEMBL3112527, “Quinoline-pyrimidine hybrids: synthesis, antiplasmodial activity, SAR, and mode of action studies” (J Med Chem, 2014)
In brackets after ≈: the same amount, converted by molar mass. Activity calls are given as the source filed them. No cut-off for these calls is given here.

Experiments:
[1] = tested on: Respiratory syncytial virus; assay: Antiviral activity against Respiratory syncytial virus infected in human HeLa cells assessed as inhibition of virus-induced cytopathicity; format: functional, organism-based
Summary of the method: (§1)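 Confluent monolayers (HEL, Vero, HeLa or CrFK, as applicable) were inoculated with 100 CCID50 of virus, with 1 CCID50 being the dose that infects 50% of cultures. Infection ran in the presence of varying compound concentrations. Inhibition of virus-induced cytopathicity was scored against infected cultures left untreated.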

[2] = Aqueous solubility of the compound in PBS buffer at pH 7.4 after 24 hrs by HPLC analysis; format: physicochemical; conditions: pH 7.4, 24 h
Vaccinia virus = assay: Antiviral activity against Vaccinia virus infected in HEL cells assessed as inhibition of virus-induced cytopathicity; format: functional, organism-based; conditions: Orthopoxvirus vaccinia
Summary of the method: (§2)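 Confluent monolayers in 96-well plates were inoculated with 100 CCID50 of virus in the presence of varying concentrations of compound. Read-out was inhibition of virus-induced cytopathicity, compared with untreated infected cultures. Cytotoxicity was judged microscopically or by MTT viability staining.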

Coxsackievirus B4 [3] = assay: Antiviral activity against Coxsackievirus B4 infected in human HeLa cells assessed as inhibition of virus-induced cytopathicity; format: functional, organism-based; summary of the method: as §1
Human alphaherpesvirus 3 = assay: Antiviral activity against Varicella-zoster virus infected in HEL cells assessed as inhibition of virus-induced cytopathicity; format: functional, organism-based
[4] = tested on: Vesicular stomatitis virus; assay: Antiviral activity against Vesicular stomatitis virus infected in HEL cells assessed as inhibition of virus-induced cytopathicity; format: functional, organism-based; summary of the method: as §2
Human betaherpesvirus 5 [5] = assay: Antiviral activity against Cytomegalovirus Davis infected in HEL cells assessed as inhibition of virus-induced cytopathicity; format: functional, organism-based
Human respirovirus 3 = assay: Antiviral activity against parainfluenza virus 3 infected in African green monkey Vero cells assessed as inhibition of virus-induced cytopathicity; format: functional, organism-based; summary of the method: as §1
Human betaherpesvirus 5 [6] = assay: Antiviral activity against Cytomegalovirus AD169 infected in HEL cells assessed as inhibition of virus-induced cytopathicity; format: functional, organism-based
Sindbis virus = assay: Antiviral activity against Sindbis virus infected in African green monkey Vero cells assessed as inhibition of virus-induced cytopathicity; format: functional, organism-based
Plasmodium falciparum [7] = assay: Antiplasmodial activity against chloroquine-resistant asexual erythrocytic stage of Plasmodium falciparum Dd2 assessed as parasite growth inhibition by lactate dehydrogenase assay; format: functional, organism-based
Summary of the method: (§3)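 Parasite lactate dehydrogenase assay (modified Makler method). Samples held as 20 mg/mL stocks in DMSO, diluted on test day. Full dose-response: starting at 10 μg/mL, 2-fold serial dilution in complete medium over 10 concentrations down to 0.02 μg/mL. Chloroquine, artesunate and MMV390048 served as references. IC50 from nonlinear dose-response curve fitting; mean of three independent experiments.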

Feline coronavirus = assay: Antiviral activity against Feline coronavirus infected in cat CRFK cells assessed as inhibition of virus-induced cytopathicity; format: functional, organism-based; summary of the method: as §1
Influenza A virus H3N2 = assay: Antiviral activity against Influenza A virus H3N2 infected in MDCK cells assessed as inhibition of virus-induced cytopathicity; format: functional, organism-based; summary of the method: as §2
[8] = Cytotoxicity against human HeLa cells assessed as alteration of cell morphology by microscopic analysis; format: cell-based; conditions: read-out: MIC
Summary of the method: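 Cells (Vero, HEL, MDCK or HeLa) were exposed to a range of sample concentrations. The value reported is the concentration required to cause a microscopically detectable alteration of normal cell morphology.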

[9] = n-octanol-PBS buffer distribution coefficient, log D of the compound at pH 7.4 after 24 hrs by HPLC analysis; format: physicochemical
Influenza A virus = assay: Antiviral activity against influenza A virus H1N1 infected in MDCK cells assessed as inhibition of virus-induced cytopathicity; format: functional, organism-based; summary of the method: as §2
Human alphaherpesvirus 1 [10] = assay: Antiviral activity against HSV-1 KOS infected in HEL cells assessed as inhibition of virus-induced cytopathicity; format: functional, organism-based; summary of the method: as §1
Human alphaherpesvirus 1 [11] = assay: Antiviral activity against thymidine kinase-negative acyclovir-resistant HSV-1 KOS infected in HEL cells assessed as inhibition of virus-induced cytopathicity; format: functional, organism-based; summary of the method: as §2
[12] = Selectivity index, ratio of CC50 for cat CRFK cells to IC50 for chloroquine-resistant asexual erythrocytic stage of Plasmodium falciparum Dd2; format: functional
Summary of the method: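 Ratio of CRFK CC50 (μM) to Dd2 IC50 […]. CC50 is the 50% cytotoxic concentration in feline kidney CRFK cells, measured as cell viability by colorimetric formazan-based MTS assay. Dd2 IC50 is from the parasite LDH growth-inhibition assay.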

[13] = tested on: Vesicular stomatitis virus; assay: Antiviral activity against Vesicular stomatitis virus infected in human HeLa cells assessed as inhibition of virus-induced cytopathicity; format: functional, organism-based; summary of the method: as §2
[14] = tested on: Mammalian orthoreovirus 1; assay: Antiviral activity against Reovirus 1 infected in African green monkey Vero cells assessed as inhibition of virus-induced cytopathicity; format: functional, organism-based; summary of the method: as §1
[15] = Cytotoxicity against cat CRFK cells assessed as cell viability by MTS assay; format: cell-based, Felis catus
Summary of the method: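 CRFK cells were exposed to varying sample concentrations. Cell viability was measured with the colorimetric formazan-based MTS assay, and the 50% cytotoxic concentration (CC50) was derived from it.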

Punta Toro virus = assay: Antiviral activity against Punta Toro virus infected in African green monkey Vero cells assessed as inhibition of virus-induced cytopathicity; format: functional, organism-based; summary of the method: as §1
[16] = Solubility of the compound in octanol at pH 7.4 by HPLC analysis; format: physicochemical
Human alphaherpesvirus 2 = assay: Antiviral activity against HSV-2 G infected in HEL cells assessed as inhibition of virus-induced cytopathicity; format: functional, organism-based; conditions: strain G; summary of the method: as §1
Plasmodium falciparum [17] = assay: Antiplasmodial activity against chloroquine-sensitive asexual erythrocytic stage of Plasmodium falciparum D10 assessed as parasite growth inhibition by lactate dehydrogenase assay; format: functional, organism-based; summary of the method: as §3
Coxsackievirus B4 [18] = assay: Antiviral activity against Coxsackievirus B4 infected in African green monkey Vero cells assessed as inhibition of virus-induced cytopathicity; format: functional, organism-based; summary of the method: as §1
Felid alphaherpesvirus 1 = assay: Antiviral activity against Feline herpesvirus infected in cat CRFK cells assessed as inhibition of virus-induced cytopathicity; format: functional, organism-based; summary of the method: as §1

Row | Structure (SMILES) | inhibition [1] | solubility [2] [µM] | inhibition (Vaccinia virus) | inhibition (Coxsackievirus B4 [3]) | inhibition (Human alphaherpesvirus 3) | inhibition [4] | inhibition (Human betaherpesvirus 5 [5]) | inhibition (Human respirovirus 3) | inhibition (Human betaherpesvirus 5 [6]) | inhibition (Sindbis virus) | IC50 (Plasmodium falciparum [7]) [nM] | inhibition (Feline coronavirus) | inhibition (Influenza A virus H3N2) | MCC [8] [µM] | logD at 24 h [9] | inhibition (Influenza A virus) | inhibition (Human alphaherpesvirus 1 [10]) | inhibition (Human alphaherpesvirus 1 [11]) | Ratio CC50/IC50 [12] | inhibition [13] | also measured
1 | Clc1ccc2c(NCCCNc3ccnc(N4CCCCC4)n3)ccnc2c1 | inactive | 0.32 (≈ 0.127 µg/mL) | inactive | inactive | inactive | inactive | inactive | inactive | inactive | inactive | 166 | inactive | inactive | 20 | 0.801 | inactive | inactive | inactive | 334 | inactive | inhibition [14]: inactive; CC50 [15]: 55000 nM; inhibition (Punta Toro virus): inactive; solubility [16]: 2.02 µM (≈ 0.802 µg/mL); inhibition (Human alphaherpesvirus 2): inactive; IC50 (Plasmodium falciparum [17]): 65.5 nM; inhibition (Coxsackievirus B4 [18]): inactive; inhibition (Felid alphaherpesvirus 1): inactive
2 | Clc1ccc2c(NCCCNc3ccnc(N4CCOCC4)n3)ccnc2c1 | inactive | 0.55 (≈ 0.219 µg/mL) | inactive | inactive | inactive | inactive | inactive | inactive | inactive | inactive | 404 | inactive | inactive | 100 | 0.363 | inactive | inactive | inactive | >247 | inactive | inhibition [14]: inactive; CC50 [15]: > 100000 nM; inhibition (Punta Toro virus): inactive; solubility [16]: 1.27 µM (≈ 0.507 µg/mL); inhibition (Human alphaherpesvirus 2): inactive; IC50 (Plasmodium falciparum [17]): 70 nM; inhibition (Coxsackievirus B4 [18]): inactive; inhibition (Felid alphaherpesvirus 1): inactive
3 | Clc1ccc2c(NCCNc3nccc(Cl)n3)ccnc2c1 | inactive | 0.9 (≈ 0.301 µg/mL) | inactive | inactive | inactive | inactive | inactive | inactive | inactive | inactive | 7680 | inactive | inactive | > 100 | 0.501 | inactive | inactive | inactive | >12.53 | inactive | inhibition [14]: inactive; CC50 [15]: > 100000 nM; inhibition (Punta Toro virus): inactive; solubility [16]: 2.85 µM (≈ 0.952 µg/mL); inhibition (Human alphaherpesvirus 2): inactive; IC50 (Plasmodium falciparum [17]): 2510 nM; inhibition (Coxsackievirus B4 [18]): inactive; inhibition (Felid alphaherpesvirus 1): inactive
4 | Clc1ccc2c(NCCCOc3nccc(Cl)n3)ccnc2c1 | inactive | 0.2 (≈ 0.0698 µg/mL) | inactive | inactive | inactive | inactive | inactive | inactive | inactive | inactive | 204 | inactive | inactive | > 100 | 1.04 | inactive | inactive | inactive | >490 | inactive | inhibition [14]: inactive; CC50 [15]: > 100000 nM; inhibition (Punta Toro virus): inactive; solubility [16]: 2.19 µM (≈ 0.765 µg/mL); inhibition (Human alphaherpesvirus 2): inactive; IC50 (Plasmodium falciparum [17]): 304 nM; inhibition (Coxsackievirus B4 [18]): inactive; inhibition (Felid alphaherpesvirus 1): inactive
5 | Clc1ccc2c(NCCCNc3ccnc(Cl)n3)ccnc2c1 | inactive | 0.6 (≈ 0.209 µg/mL) | inactive | inactive | inactive | inactive | inactive | inactive | inactive | inactive | 207 | inactive | inactive | > 100 | 0.229 | inactive | inactive | inactive | >483 | inactive | inhibition [14]: inactive; CC50 [15]: > 100000 nM; inhibition (Punta Toro virus): inactive; solubility [16]: 1.01 µM (≈ 0.352 µg/mL); inhibition (Human alphaherpesvirus 2): inactive; IC50 (Plasmodium falciparum [17]): 270 nM; inhibition (Coxsackievirus B4 [18]): inactive; inhibition (Felid alphaherpesvirus 1): inactive
6 | Clc1ccc2c(NCCCNc3nccc(N4CCCC4)n3)ccnc2c1 | inactive | 0.22 (≈ 0.0842 µg/mL) | inactive | inactive | inactive | inactive | inactive | inactive | inactive | inactive | 151 | inactive | inactive | 100 | 0.756 | inactive | inactive | inactive | 327 | inactive | inhibition [14]: inactive; CC50 [15]: 49000 nM; inhibition (Punta Toro virus): inactive; solubility [16]: 1.25 µM (≈ 0.479 µg/mL); inhibition (Human alphaherpesvirus 2): inactive; IC50 (Plasmodium falciparum [17]): 28.7 nM; inhibition (Coxsackievirus B4 [18]): inactive; inhibition (Felid alphaherpesvirus 1): inactive
7 | Clc1ccc2c(NCCCNc3nccc(N4CCNCC4)n3)ccnc2c1 | inactive | 0.6 (≈ 0.239 µg/mL) | inactive | inactive | inactive | inactive | inactive | inactive | inactive | inactive | 2000 | inactive | inactive | 100 | 0.102 | inactive | inactive | inactive | 36 | inactive | inhibition [14]: inactive; CC50 [15]: 74000 nM; inhibition (Punta Toro virus): inactive; solubility [16]: 0.75 µM (≈ 0.298 µg/mL); inhibition (Human alphaherpesvirus 2): inactive; IC50 (Plasmodium falciparum [17]): 113 nM; inhibition (Coxsackievirus B4 [18]): inactive; inhibition (Felid alphaherpesvirus 1): inactive
